Beta apoptosis = beta cell apoptosis inhibition | INS-1E cytokine-induced death, ATP luminescence, 48 h; percent of positive-control rescue, neutral wells zero | protection from apoptosis, % (test concentration not listed) | 0.8% of 300,000 active;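 active = Every replicate reaches about 75%, or at least half do and their mean reaches it too, limit read from the data; inconclusive = At least half of replicates reach the limit but their mean does not; inactive = Under half of replicates reach the limit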;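 note: 0% = cytokine-treated negative control wells and 100% = positive control rescue; higher means more ATP so stronger rescue from cytokine killing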
H9c2 TAG inh = inhibitors of triacylglycerol accumulation | H9c2 cells, Nile Red lipid (TAG) fluorescence; cells loaded with 200 µM oleic acid | inhibition, % at 12.5 µM | 0.66% of 230,000 active;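 active = pattern-corrected inhibition of lipid staining of at least 50% with the nuclear-stain viability signal not falling by more than 50%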;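 note: 0% = DMSO wells and 100% = triacsin C control wells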
T cruzi inh = blocks replication of Trypanosoma cruzi. 1.4% of 300,000 active. inhibition, % (test concentration not listed). T. cruzi beta-gal in NIH3T3, luminescence, 90 h;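 active = mean inhibition across valid replicates above about 55%, limit read from the data; inconclusive = mean below that limit but half or more replicates reach it; inactive = mean below it, under half of replicates reach it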;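 note: signal also drops with host cell toxicity which is not excluded here; 0% = plate median of DMSO wells and 100% = zero luminescence signal; higher percent means less beta-gal luminescence so fewer parasites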
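Read-out: Parasite load inhibition, % | Test system: Mouse NIH/3T3 fibroblasts infected with β-gal-expressing T. cruzi Tulahuen C4 | Amount: 5,000 cells/well | Medium: DMEM, 2% fetal bovine serum | Signal: GalScreen β-gal luminescence, detergent lysis, 60 min | Timing: 3 h attach, ≥90 h co-culture | Also added: Tulahuen C4 trypomastigotes, 5000/well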
CSC inhib = cancer stem cell inhibition; cancer stem cell-like cells viability, luminescence; inhibition, % at 7.5 µM; 1.1% of 300,000 active; in the data active = inhibition above about 75%; inconclusive = no clear call, values can overlap the other calls; tested in HMLE shEcad cells
Bfl-1 A1 inh = inhibitors of the anti-apoptotic protein A1, read as caspase activation; 0.066% of 330,000 active; MEF A1-2A-BIM cells, Caspase-Glo 3/7 luminescence, 3 h; percent of clofoctol response, vehicle zero; caspase activation, % (concentration not given with the values);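 active = over half of replicate activation scores above 10%, or exactly half above 10 with the replicate mean above 10; inconclusive = replicate mean below 10 yet half the replicates above 10; inactive = over half of replicates below 10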
Calb FLC = C. albicans growth modulation with fluconazole | C. albicans CaCi-2 (fluconazole-resistant clinical isolate) + fluconazole, Alamar Blue growth, 48 h | growth inhibition, % (concentration not given with the values) | 0.57% of 300,000 active;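 active = growth inhibition above about 58% in most replicates, limit read from the data, passing the limit was not always enough; inconclusive = exactly half the replicates above a set limit; inactive = most replicates below a set limit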;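 note: all wells also contain fluconazole at 8 µg/ml as a sub-toxic cotreatment; 0% = median of DMSO wells and 100% = median of geldanamycin control wells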
Starred values were filed as active, the others as inactive; ? = inconclusive; . = no result given. This is a sample that favours compounds with a hit; in the whole collection about 3.1% have one here.

SMILES	Beta apoptosis	H9c2 TAG inh	T cruzi inh	CSC inhib	Bfl-1 A1 inh	Calb FLC
COc1ccc(C(=O)c2c(C(F)(F)F)oc3c2C(=O)c2ccccc2C3=O)cc1OC	.	134.5	64.7*	101.5*	-0.1	-18.4
Cc1ccc(NC(=O)CCN2C(=O)C3CCCCC3C2=O)cc1[N+](=O)[O-] (stereo unspecified)	-6.4	-23.1	-12.1	-13.3	0.1	-2.5
CCCc1ccc2oc(C(=O)N3CCN(c4cnccn4)CC3)c(C)c2c1	-1.6	-16.0	25.4	31.4	0.5	-3.0
CCOC(=O)C1=C(O)/C(=C/c2cn(CC(=O)NCC3CCCO3)c3ccccc23)SC1=Nc1ccc(C)cc1 (stereo unspecified)	56.6	12.8	.	76.0*	0.4	.
[O-]/[N+](=C/c1ccccc1)c1ccccc1	-3.1	.	.	-11.8	-3.4	.
Cc1cccc(CCN2C(N(C)C)=NC[C@@H]2C)c1	-9.4	-4.7	.	6.1	-1.3	.
O=C(Cn1cnc([N+](=O)[O-])n1)N/N=C/c1ccc(O)cc1O	.	-16.8	6.0	80.1*	0.5	-19.8
O=C(C#Cc1cccc([N+](=O)[O-])c1)c1ccccc1	39.5	.	51.1	39.5	1.2	10.7
COc1cccc(NC(=O)CN(C)C(=O)CCN2C(=O)C3CC=CCC3C2=O)c1 (stereo unspecified)	.	-6.8	.	.	.	.
CCOC(=O)C1=CN(Cc2cccc(-c3ccc4c(c3)OCO4)c2)S(=O)(=O)N(C)C1C (stereo unspecified)	.	-11.1	.	.	.	.
Cc1cc2cc(CCNS(=O)(=O)c3ccc(F)cc3)c(=O)[nH]c2cc1C	-2.2	.	.	2.5	-0.2	10.5
O=C(N/N=C/c1ccc(Br)s1)c1ccc([N+](=O)[O-])cc1	11.8	37.6	75.6*	25.9	-0.3	3.0
O=C(N/N=C/c1cc(Br)c(O)c(Br)c1)C1CC1	0.7	.	-1.9	-2.2	1.2	4.8
Cc1cc(N2CCN(C)CC2)nc2ccc(NC(=S)NCCN3CCc4ccccc4C3)cc12	-8.5	13.9	56.1*	11.4	0.9	-3.9
O=C(N/N=C/c1ccc(O)c(Br)c1)c1cc2c(ccc3ccccc32)o1	5.7	-9.0	.	19.1	-0.8	-5.0
N#CC[n+]1cc(-c2ccc(Cl)cc2)n2c1CCC2	-1.8	.	-5.7	3.8	0.6	3.2
Cc1ccc2sc(N(CCCN(C)C)C(=O)c3ccc(S(=O)(=O)N(C)Cc4ccccc4)cc3)nc2c1C	.	13.9	59.8*	-7.1	0.0	23.8
Cc1ccc(C(CNS(=O)(=O)c2ccc([N+](=O)[O-])cc2)N2CCN(C)CC2)cc1 (stereo unspecified)	1.7	7.1	58.4*	28.2	-0.2	-9.1
COc1ccc(F)cc1-c1cc(C(=O)NCc2ccccc2)[nH]n1	.	-6.9	.	.	.	.
O=C(NC1CCCCC1)C(c1ccc2ncccc2c1)N(Cc1ccc(F)cc1)C(=O)c1ccc2c(c1)OCCO2 (stereo unspecified)	-4.2	.	7.8	20.8	-0.9	86.5*
Cc1nn(-c2ccccc2)c(C)c1C(=O)OC(C)C(=O)NC1CCCCC1C (stereo unspecified)	6.0	8.7	.	.	-0.2	.
Cc1cc(C)c2nc(N3CCCC(C(=O)N4CCN(c5ncccn5)CC4)C3)sc2c1 (stereo unspecified)	13.2	14.5	11.4	75.4*	1.2	11.8
COc1cc(S(=O)(=O)N2CCCCCC2)c(OC)cc1Br	-13.6	10.2	12.5	78.6*	-0.6	-17.2
Cc1sc(NC(=O)c2ccco2)c(CN2CCN(Cc3ccccc3)CC2)c1C	-5.1	-35.6	58.9*	-10.6	0.2	0.5
CN(C)c1ccc(/C=N/NC(=O)c2sccc2-n2cccc2)cc1	-2.9	-3.3	-1.3	1.6	1.1	-14.5
SMILES	Beta apoptosis	H9c2 TAG inh	T cruzi inh	CSC inhib	Bfl-1 A1 inh	Calb FLC
O=S(=O)(Nc1nc2ccccc2nc1Nc1ccc(N2CCOCC2)cc1)c1cc(Cl)ccc1Cl	84.3*	.	50.1	86.2*	-0.2	5.5
COc1cccc(NC(=S)N(CCc2c(C)[nH]c3ccc(C)cc23)Cc2cccs2)c1	-7.0	-2.6	11.7	10.9	0.1	4.5
CCOC(=O)c1sc2ncnc(N3CCN(C(=O)OCC)CC3)c2c1C	7.1	.	14.4	.	-0.1	10.2
NC(=O)NC(CC(=O)Nc1cccnc1)c1cccc(Br)c1 (stereo unspecified)	-9.6	.	-6.7	10.2	0.2	-17.4
Fc1ccc(COc2cccc(CNCc3ccncc3)c2)cc1	24.8	-32.3	60.0*	-6.5	-1.5	-11.9
CCC(C)(C)c1ccc(OCCCC[n+]2cccc(C)c2C)c(C(C)(C)CC)c1	117.0*	96.0	9.8	135.1*	0.3	109.4*
O=C1C=C(NCCN2CCOCC2)C(=O)c2cnccc21	98.0*	.	-8.9	-14.3	-0.5	26.5
O=C(Nc1nc2c(F)cc(F)cc2s1)c1ccc([N+](=O)[O-])o1	24.5	14.6	50.7	96.5*	-4.5	6.6
Cc1ccc(-c2ccc3c(c2)O[C@H](CN(C)Cc2cncnc2)[C@@H](C)CN([C@H](C)CO)S3(=O)=O)cc1	.	9.8	.	.	.	.
COc1cc(/C=C/C(=O)OCC(=O)N(C)Cc2ccccc2)ccc1O	-1.3	21.3	.	-6.4	0.1	.
Cc1ccc(NC(=O)c2c(C(F)(F)F)nn(C)c2SCc2ccc(Cl)cc2)cc1C	7.0	.	64.7*	30.5	-0.6	12.0
Cc1cccc(C(=O)N/N=C/c2ccc(OC3CSC3)cc2)c1	4.0	.	3.7	76.2*	-5.2	39.5
COc1ccc(NS(=O)(=O)c2ccc(OC)c(N(C)S(=O)(=O)c3ccc(Cl)cc3)c2)cc1	101.3*	.	6.1	-6.1	-1.2	4.7
Cc1ccc(NC(=O)CNc2ccccc2N2CCCC2=O)cc1S(=O)(=O)N1CCOCC1	.	3.6	.	.	.	.
CCN1C(=O)c2cccc3c(S(=O)(=O)N4CCNCC4)ccc1c23	1.0	19.4	.	-22.5	-0.5	.
Cc1ccc(/C=C\c2nccc3c2[nH]c2ccccc23)cc1	4.6	4.4	7.8	83.2*	1.6	3.8
CCOc1ccc(-n2c(SCC(=O)Nc3ccccc3CC)nc3n[nH]c(C)c3c2=N)cc1	29.8	.	-37.9	2.2	0.0	6.1
COc1cc(OC)cc(C(=O)Nc2cccc3cccnc23)c1	16.1	.	0.7	-16.1	-0.8	0.6
O=C(Nc1cccc(S(=O)(=O)N2CCCCC2)c1)C1CCCN1S(=O)(=O)c1ccccc1F (stereo unspecified)	-1.3	-2.2	.	-13.4	0.5	.
O=C(NCC1CCCN(Cc2ccccc2F)C1)c1cccc(C(F)(F)F)c1 (stereo unspecified)	-2.6	-0.5	66.3*	4.1	0.7	-1.0
CCN1C/C(=C\c2cc(OC)c(OC)c(OC)c2)C2=NN(c3ccccc3)C(c3cc(OC)c(OC)c(OC)c3)C2C1 (stereo unspecified)	.	7.4	.	.	.	.
CC(C)CCNC(=O)CNC(=S)N(Cc1ccccc1)Cc1cccnc1	-3.1	.	61.0*	11.6	-0.4	4.1

Source: PubChem BioAssay (several laboratories)
